PREPL inh: human PREPL enzyme inhibition | Q4J6C6 | recombinant PREPL, fluorescence polarization activity-based probe | inhibition, % at 5.96 µM | actives 0.68% (n = 320,000) | AID 2751; in the data active = inhibition above about 43%;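 note: 0% = enzyme with DMSO and 100% = wells lacking enzyme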
procasp7 counter: counter-screen: procaspase-7 (human) activation; recombinant procaspase-7, Ac-DEVD-pNA absorbance 405 nm; D23A/D198A/D206A triple mutant, cannot self-cleave; scale: DMSO 0, 5 µM enzyme 100; activation, % at 8.5 µM; actives 0.093% (n = 330,000); AID 463210;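 active = percent activation above the screen-wide mean plus 3 SD, cut at about 25% in these data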
Target sequence (P55210 whole entry D23A/D198A/D206A): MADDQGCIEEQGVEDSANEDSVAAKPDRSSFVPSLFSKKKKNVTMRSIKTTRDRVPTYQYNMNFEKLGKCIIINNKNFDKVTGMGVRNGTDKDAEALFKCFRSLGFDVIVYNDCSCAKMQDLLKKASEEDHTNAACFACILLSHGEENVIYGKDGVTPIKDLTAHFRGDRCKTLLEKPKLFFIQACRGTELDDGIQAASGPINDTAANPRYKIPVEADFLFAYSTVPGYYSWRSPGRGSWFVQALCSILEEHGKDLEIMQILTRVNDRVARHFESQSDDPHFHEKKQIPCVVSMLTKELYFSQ
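Assay system – Uncleavable procaspase-7 mutant enzyme · Quantity – 2 µM procaspase-7 mutant as dispensed · Times – 1 h preincubation, 2 h reaction · Dosing – single nominal 8.5 µM compound dose, 0.8% DMSO final · Buffer or medium – Zinc-free 50 mM HEPES buffer, pH 7.4, with NaCl and Triton X-100 · Detection – Epi-absorbance of released pNA at 405 nm, two timepoints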
LYPLA2 inh: LYPLA2 (human) inhibition in PME1 counter-screen. O95372. AID 2177. recombinant LYPLA2, FP-Rh probe fluorescence polarization. inhibition, % at 5.9 µM. actives 0.38% (n = 320,000);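 active = inhibition above the screen-wide mean plus 3 SD, limit set per campaign, cut at about 26% in these data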;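 note: 0% = LYPLA2 with DMSO and 100% = wells lacking LYPLA2 enzyme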
procasp3 activ: procaspase-3 (human) activation. recombinant procaspase-3 D3A, Ac-DEVD-pNA absorbance 405 nm. activation, % at 8.5 µM. actives 0.11% (n = 330,000). AID 463141;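 active = activation above the mean of all tested compounds plus 3 SD, cut at about 21% in these data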;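 note: 0% = DMSO alone and 100% = DMSO wells spiked with extra 5 µM PC-3 D3A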
Target sequence (P42574 whole entry D9A/D28A/D175A): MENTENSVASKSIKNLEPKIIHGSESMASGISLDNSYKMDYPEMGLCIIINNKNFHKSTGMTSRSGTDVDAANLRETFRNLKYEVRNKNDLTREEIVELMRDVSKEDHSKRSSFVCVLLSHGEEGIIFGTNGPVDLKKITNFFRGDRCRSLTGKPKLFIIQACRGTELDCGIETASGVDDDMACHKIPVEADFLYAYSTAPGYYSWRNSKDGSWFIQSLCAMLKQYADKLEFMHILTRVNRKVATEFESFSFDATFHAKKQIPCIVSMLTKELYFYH
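Test system: Procaspase-3 D3A mutant, all three cleavage aspartates alanine | Dosing: Single dose, 8.5 µM nominal compound, 0.8% DMSO | Schedule: 1 h preincubation, 2 h reaction | Technique: 405 nm absorbance of p-nitroaniline, reads at 0 and 120 min | Repeats: One well per compound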
LYPLA1 inh: counter-screen for PME1 inhibitors: inhibitors of human LYPLA1 | O75608 | recombinant LYPLA1, FP-Rh probe fluorescence polarization | inhibition, % at 5.9 µM | actives 0.16% (n = 320,000);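 active = inhibition above the mean of all tested compounds plus 3 SD, set per campaign, cut at about 14% in these data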;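 note: inhibitors block serine hydrolase probe labeling of LYPLA1 so polarization falls; 0% = enzyme with DMSO and 100% = wells lacking LYPLA1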
LYPLA1 conf: counter-screen for PME1 inhibitors: confirmation of human LYPLA1 inhibitors; shares compounds with LYPLA1 inh; AID 2233; recombinant LYPLA1, FP-Rh probe fluorescence polarization; inhibition, % at 5.9 µM; actives 69% (n = 480);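 active = mean inhibition across replicates above the hit cutoff set in the primary screen, cut at about 15% in these data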;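 note: loss of FP-Rh probe labeling of LYPLA1 seen as lower polarization; 0% = LYPLA1 with DMSO and 100% = wells lacking LYPLA1 enzyme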
The depositor's hits bear a star; · = not tested or not shown. Sampled rows, rich in hits. Any-hit rate of the full collection: about 1%.

SMILES | PREPL inh | procasp7 counter | LYPLA2 inh | procasp3 activ | LYPLA1 inh | LYPLA1 conf
COc1ccccc1/C=C/C=N/N1CCN(Cc2ccccc2)CC1 | 10.3 | 1.4 | 16.4 | 4.3 | 18.7* | 12.4
C/C(=N\NC(=O)c1nnn(-c2nonc2N)c1-c1cccs1)c1ccncc1 | 10.3 | 9.8 | 6.2 | 1.1 | 25.3* | 1.3
CCOC(=O)C1CCN(S(=O)(=O)c2ccc3c(c2)CC(C)N3C(=O)C2CCC2)CC1 (stereo not given) | 7.2 | 9.6 | 2.7 | 5.9 | 16.0* | 23.6*
OCCN(CCO)c1ccc(C(c2ccccc2Cl)c2ccc(N(CCO)CCO)cc2Cl)c(Cl)c1 | 29.1 | -16.9 | 14.3 | 4.5 | 14.9* | 16.6*
CC[C@@H](C)[C@@H]1CN([C@@H](CN2CCC[C@H]2CN2C(N)=NC[C@H]2CC(C)C)C(C)C)C(=N)N1CCCC1CCCC1 | 35.9 | 3.5 | · | -2.7 | · | ·
Cc1ccc(-n2cccc2C(=O)NS(=O)(=O)c2ccc(C)cc2)cc1 | 2.5 | 3.1 | 9.4 | 8.8 | 6.5 | ·
COc1ccc(CCNC(=O)CN(CCc2ccccc2)S(C)(=O)=O)cc1OC | 5.1 | 4.4 | 2.5 | 3.7 | 21.7* | 2.5
C#CCOCCOCCOCCNc1nc(N2CCN(C(=O)CCCCCCCCCCNC(=O)[C@@H](CCC(=O)O)n3cc(CCCCCN)nn3)CC2)nc(N2CCN(C(=O)CCCCCCCCCCNC(=O)[C@H](CO)n3cc(CCCSC)nn3)CC2)n1 | 19.4 | 3.9 | 1.1 | 2.5 | -4.0 | ·
Cn1cc(C(=O)N/N=C/c2c(O)ccc3ccccc23)ccc1=O | 19.9 | -12.0 | 3.5 | 4.5 | -2.3 | ·
Oc1ccc(/C=N/n2c(-c3ccccc3)n[nH]c2=S)cc1 | -13.5 | -1.6 | 3.6 | -1.0 | 3.0 | ·
CC[n+]1ccc(C)c2cc(S(=O)C(F)(F)F)ccc21 (stereo not given) | 28.1 | -4.1 | 5.2 | -9.3 | 3.8 | ·
O=C(COc1ccc(Cl)cc1)N1CCN(c2ccc([N+](=O)[O-])c(N3CCCCC3)c2)CC1 | 26.6 | -3.7 | 20.7 | -5.4 | 66.4* | 79.4*
O=C(Nc1cc(C(F)(F)F)ccc1Cl)c1ccc(NC(=O)C(F)(F)F)cc1 | -11.4 | -4.4 | -3.6 | -6.6 | -3.8 | ·
COc1ccc(/C=C/C(=O)N2CCN(c3ccccc3)CC2)cc1S(=O)(=O)N1CCOCC1 | 5.6 | 13.9 | 9.6 | -1.6 | 1.6 | ·
C=CCSc1nc(N)c(C#N)c(-c2ccccc2)c1C#N | -2.3 | 4.0 | 8.3 | -1.0 | 14.2* | 11.5
O=C(c1ccc(F)c(S(=O)(=O)N2CCOCC2)c1)N1CCN(c2ccc(F)cc2)CC1 | 30.4 | -8.6 | 6.3 | -8.8 | 2.0 | ·
Nc1ccc2c(c1)C(=O)N(c1cccc3ccccc13)C2=O | -3.3 | -0.5 | -1.2 | 4.8 | -2.9 | ·
Cc1ccc(NS(=O)(=O)c2c(C)ccc3nsnc23)c([N+](=O)[O-])c1 | 6.4 | 7.8 | 5.8 | 2.6 | 0.4 | ·
COc1ccc(-c2nnn(CC(=O)N(CCCN3CCOCC3)C(C(=O)NC3CCCC3)c3ccco3)n2)cc1 (stereo not given) | 7.6 | 3.6 | -0.1 | -6.0 | 0.4 | ·
CCCCC/C=N/NC(=O)c1[nH]c2ccc([N+](=O)[O-])cc2c1C | 8.7 | -5.5 | -0.4 | 9.6 | 15.0* | 39.9*
Cc1nc(NC(C)c2ccccc2)sc1C(=O)Nc1ccccc1 (stereo not given) | -2.0 | -0.2 | 3.4 | -9.1 | 2.9 | ·
COC(=O)C1=CN(Cc2ccccc2)C=C(C(=O)OC)C1c1ccc(O)c(OC)c1 | 12.6 | -1.7 | 0.3 | -4.5 | 2.8 | ·
O=C(O)/C=C/C(=O)NCCNc1ncc(C(F)(F)F)cc1Cl | -1.6 | -20.3 | 3.7 | -5.8 | 2.6 | ·
COc1cccc2cc(-c3nnc(SCC(=O)NCCc4ccccc4)n3C)oc12 | 0.8 | 2.4 | 1.4 | 4.2 | -2.1 | ·
Cc1ccccc1CSc1nc(-c2ccccc2)cc(=O)[nH]1 | -2.2 | -8.3 | 5.4 | -7.5 | 4.1 | ·
SMILES | PREPL inh | procasp7 counter | LYPLA2 inh | procasp3 activ | LYPLA1 inh | LYPLA1 conf
COC(=O)C1=C(C)N(C)C(=O)NC1c1ccc(O)c(Cl)c1 (stereo not given) | -2.4 | -1.9 | 1.3 | -4.0 | -3.5 | ·
Cc1nc(S/C(=C/c2ccc(-c3ccc(Cl)cc3)o2)C(=O)O)n[nH]1 | 1.1 | -1.5 | 3.4 | -9.4 | 20.2* | 19.0*
COc1ccc(-n2cc(-c3ccccc3)c3c(NN4CCOCC4)ncnc32)cc1 | 16.4 | 1.8 | 0.2 | -12.2 | 14.3* | 26.9*
Cc1ccc(C(=O)N/N=C/c2ccc(-c3ccc(Br)cc3[N+](=O)[O-])o2)o1 | 25.1 | -20.3 | 21.3 | -10.7 | 18.3* | -3.4
Cc1ccc(N(CC(=O)Nc2ccc(C)cn2)S(=O)(=O)c2c(C)nn(C)c2C)cc1 | 5.3 | -0.6 | 15.7 | -7.5 | 15.9* | 2.5
O=C(NCC(=O)N1CCN(c2cccc(Cl)c2)CC1)c1ccc(Br)o1 | 3.0 | 3.9 | 7.0 | -1.3 | 14.2* | 15.8*
COc1ccc(CNC(=O)Cn2ccc3cc(S(=O)(=O)N4CCCC4)ccc32)cc1OC | 11.4 | -1.4 | 12.7 | 9.8 | 24.2* | 3.0
O=C(CCC(=O)N(CC(=O)NC1CCCCC1)Cc1ccccc1)Nc1nccs1 | -2.7 | 1.4 | -6.7 | -7.7 | -4.3 | ·
COC(=O)c1cccc(NC(=O)c2ccc3c(c2)C(=O)N(Cc2cccnc2)C3=O)c1 | -2.6 | 0.5 | 8.4 | -9.2 | 19.7* | 19.3*
Cc1ccc(NC(=O)COc2ccc(/C=C3/SC(=Nc4ccccc4)N(Cc4cccnc4)C3=O)cc2)cc1 | -2.7 | -10.4 | 0.0 | 5.4 | 68.2* | -0.9
O=c1/c(=C\c2cc([N+](=O)[O-])cc([N+](=O)[O-])c2O)sc2nc3ccccc3n12 | 8.2 | -32.5 | 6.2 | -15.1 | 15.8* | -1.9
Cc1cccn2c(=O)c3cc(C#N)c(=N)n(CCCN4CCOCC4)c3nc12 | 13.1 | -29.7 | -2.7 | -20.4 | -2.0 | ·
CC1Cc2cc(S(=O)(=O)N3CCC(C(=O)N4CCCCC4)CC3)ccc2N1C(=O)C1CC1 (stereo not given) | 1.2 | -1.6 | 5.2 | -2.0 | 11.4 | ·
COc1ccc(N2CCN(S(=O)(=O)c3cccc4cccnc34)CC2)cc1 | 7.7 | 8.4 | -3.8 | -1.5 | -2.6 | ·
CC1CCN(S(=O)(=O)c2ccc3c(c2)CC(C)N3C(=O)C2CCC2)CC1 (stereo not given) | 19.7 | 1.4 | 4.5 | 9.2 | 25.0* | 33.8*
O=C(Cn1c(O)c(/C=C2\C=Nc3ccccc32)sc1=O)N1CCOCC1 | -54.4 | -4.8 | 14.2 | 3.5 | 6.9 | ·
NC(=O)CC(NC(=O)c1ccc(Br)cc1)c1ccc(N2CCN(c3ccc(F)cc3)CC2)c([N+](=O)[O-])c1 (stereo not given) | 22.4 | -4.4 | 25.6 | -5.7 | -9.1 | ·
CCOC(=O)c1c(NC(=O)CSc2ncnc3ccccc23)sc(C(C)=O)c1C | 2.6 | -7.5 | 5.2 | -8.2 | 15.8* | 8.0
CN(C)CCOc1ccccc1C(C)(C)C | -8.4 | -3.6 | -3.1 | 1.0 | 0.8 | ·
COc1ccc(NC(=O)c2ccc(COc3ccccc3Br)o2)cc1OC | 34.5 | -2.0 | 4.8 | 2.6 | -2.7 | ·
CC1Cc2cc(S(=O)(=O)N3CCCCC3)ccc2N1C(=O)C1CCC1 (stereo not given) | 4.8 | 11.8 | -0.7 | 12.5 | 19.0* | 23.8*
